The results in this text go back to ChEMBL document CHEMBL2331391, “Peroxisome proliferator-activated receptor-γ mediates the anti-inflammatory effect of 3-hydroxy-4-pyridinecarboxylic acid derivatives: synthesis and biological evaluation” (Eur J Med Chem, 2013).

Activity calls are given as the source filed them. No cut-off for these calls is given here.

Series [1] can be described thus: Antiinflammatory activity in human macrophages assessed as inhibition of LPS-induced TNFalpha release at 10 '-3 uM preincubated for 30 mins before LPS-challenge measured after 24 hrs post challenge by ELISA (reference value: 1682 +/-190 ng/ml). The class given is functional, Macrophage. A digest of the protocol: (§1)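 Human blood PBMC-derived macrophages were used after 10 days of culture. Purity >95% (esterase, CD14, morphology). Cells were pretreated 30 min at 37 °C with compound, then given 100 ng/mL LPS (S. enteritidis) for 24 h. TNFα, IL-1β and IL-8 in conditioned medium were measured by ELISA. Working solutions were endotoxin-tested by LAL (<3 pg/mL).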
For orientation: An ELISA detects its analyte on a solid surface through an enzyme-linked reagent.

Series [2] can be described thus: Antiinflammatory activity in human macrophages assessed as inhibition of LPS-induced IL8 release at 100 uM preincubated for 30 mins before LPS-challenge measured after 24 hrs post challenge by ELISA (reference value: 7.86 +/-0.17 ng/ml). In kind it is functional, Macrophage. The essentials:
as §1

Series [3] in a line: Antiinflammatory activity in human macrophages assessed as inhibition of LPS-induced TNFalpha release at 10 uM preincubated for 30 mins before LPS-challenge measured after 24 hrs post challenge by ELISA (reference value: 1682 +/-190 ng/ml). In kind it is functional, Macrophage. The essentials: as §1
Series [4] is described as follows: Antiinflammatory activity in human macrophages assessed as inhibition of LPS-induced TNFalpha release at 5 uM preincubated for 30 mins before LPS-challenge measured after 24 hrs post challenge by ELISA (reference value: 1682 +/-190 ng/ml). In kind it is functional, Macrophage. A digest of the protocol: as §1
In series [5] the target is Transcription factor p65 (Mus musculus) (UniProt Q04207). Put plainly: Inhibition of LPS-induced p65 NF-kappaB promoter activation in mouse CMT93 cells at 10 uM preincubated for 30 mins before LPS-challenge measured after 6 hrs post challenge by luciferase reporter gene assay. The class given is cell-based. A digest of the protocol: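 CMT-93 cells (1×10⁵/well) were transfected with an NF-κB or PPRE luciferase reporter plus CMV-β-Gal. At 24 h they were treated with compound for 30 min, then with 100 ng/mL LPS for 6 h. Cells were lysed in Tris/EDTA/DTT/Triton buffer and supernatant luciferase was read by luminometer. Results are fold over untreated cells.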

The subject of series [6] is CMT93. As to the kind of experiment: Increase in ROS production in LPS-stimulated mouse CMT93 cells at 10 uM preincubated for 30 mins before LPS-challenge measured after 30 mins post challenge by DCFDA fluorescence assay (reference value: 2.64 %). The class given is functional, cell-based.
Series [7] deals with Macrophage. As to the kind of experiment: Antiinflammatory activity in human macrophages assessed as inhibition of LPS-induced IL-1beta release at 10 uM preincubated for 30 mins before LPS-challenge measured after 24 hrs post challenge by ELISA. In kind it is functional, cell-based. The essentials: as §1
A short description of series [8]: Antiinflammatory activity in human macrophages assessed as inhibition of LPS-induced IL8 release at 10 '-2 uM preincubated for 30 mins before LPS-challenge measured after 24 hrs post challenge by ELISA (reference value: 7.86 +/-0.17 ng/ml). In kind it is functional, Macrophage. A digest of the protocol:
as §1

For series [9], the system named is Macrophage. Put plainly: Antiinflammatory activity in human macrophages assessed as inhibition of LPS-induced TNFalpha mRNA transcript accumulation at 10 uM preincubated for 30 mins before LPS-challenge measured after 24 hrs post challenge by quantitative PCR analysis. The class given is functional, cell-based. A digest of the protocol: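 Monocyte-derived human macrophages were pretreated with 10 µM compound, then stimulated with LPS for 24 h. RNA was extracted and TNFα and IL8 transcripts were quantified by real-time RT-PCR with UPL probes. GAPDH served as reference gene.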

Another series has as its system Mus musculus. Put plainly: Antiinflammatory activity in DSS-induced C57Bl/6 mouse colitis model assessed as inhibition IL-1beta level in colonic homogenate at 400 mg/kg/day administered intragastrically for 7 days. The class given is functional, organism-based. The essentials:
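Male C57Bl/6J mice, 8–10 per group, dosed intragastrically daily for 7 days at 400 mg/kg/day (vehicle 100 µL). From day 2, drinking water carried 3.5% w/vol DSS. Killed 5 days after colitis induction. Full-thickness proximal colon homogenised for MPO activity and IL-1β protein.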

A short description of series [10]: Antiinflammatory activity in human macrophages assessed as inhibition of LPS-induced TNFalpha release at 100 uM preincubated for 30 mins before LPS-challenge measured after 24 hrs post challenge by ELISA (reference value: 1682 +/-190 ng/ml). The class given is functional, Macrophage. The essentials:
as §1

For series [11], the system named is CMT93. As to the kind of experiment: Increase in ROS production in LPS-stimulated mouse CMT93 cells at 10 uM preincubated for 30 mins before LPS-challenge measured after 24 hrs post challenge by DCFDA fluorescence assay in presence of alpha-tocopherol. In kind it is functional, cell-based.
Series [12] has as its target Transcription factor p65 (Mus musculus) (UniProt Q04207). Put plainly: Inhibition of LPS-induced p65 NF-kappaB phosphorylation in mouse CMT93 cells at 10 uM preincubated for 30 mins before LPS-challenge measured after 6 hrs post challenge by Western blot analysis. The class given is cell-based. A digest of the protocol: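 CMT-93 cells were pretreated with 10 µM compound and stimulated with LPS for 6 h. Lysates were run on 10% SDS-PAGE and transferred to PVDF. Blots were probed overnight at 4 °C for phospho-p65, IκBα or COX-2 (1:1000), with HRP detection.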
(In general: A western blot detects proteins with antibodies after separation by electrophoresis.)

Series [13] deals with Macrophage. As to the kind of experiment: Increase in PPAR-gamma mRNA transcript level in human macrophages at 10 uM by quantitative PCR analysis. The class given is functional, cell-based.
A short description of series [14]: Cytotoxicity against human macrophages at 10 '5 uM after 72 hrs by MTT assay. In kind it is cell-based. The settings on record: macrophage. In general terms: Tetrazolium assays rely on reduction of a dye to a coloured formazan, in cell work by metabolically active cells.
Series [15] in a line: Antiinflammatory activity in human macrophages assessed as inhibition of LPS-induced IL8 release at 10 '-3 uM preincubated for 30 mins before LPS-challenge measured after 24 hrs post challenge by ELISA (reference value: 7.86 +/-0.17 ng/ml). The class given is functional, Macrophage. The essentials:
as §1

Series [16] deals with Macrophage. Put plainly: Antiinflammatory activity in human macrophages assessed as inhibition of LPS-induced TNFalpha release at 10 uM preincubated for 30 mins before LPS-challenge measured after 24 hrs post challenge by ELISA. The class given is functional, cell-based. The essentials:
as §1

Series [17] has as its system Macrophage. Put plainly: Antiinflammatory activity in human macrophages assessed as inhibition of LPS-induced increase in IL8 level at 10 uM preincubated for 30 mins before LPS-challenge measured after 24 hrs post challenge by ELISA in presence of PPAR-gamma antagonist PD68235. In kind it is functional, cell-based. The essentials: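 Human macrophages were pre-exposed to 20 µM PPARγ antagonist PD68235 alongside 10 µM compound, then challenged with 100 ng/mL LPS. After 24 h, IL8 protein in conditioned medium was measured by ELISA.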

Series [18] is described as follows: Antiinflammatory activity in human macrophages assessed as inhibition of LPS-induced TNFalpha release at 1 uM preincubated for 30 mins before LPS-challenge measured after 24 hrs post challenge by ELISA (reference value: 1682 +/-190 ng/ml). In kind it is functional, Macrophage. The essentials: as §1
Series [19] has as its system Macrophage. Put plainly: Antiinflammatory activity in human macrophages assessed as inhibition of LPS-induced increase in TNFalpha mRNA transcript at 10 uM preincubated for 30 mins before LPS-challenge measured after 24 hrs post challenge by quantitative PCR analysis in presence of PPAR-gamma antagonist PD68235. In kind it is functional, cell-based.
Series [20] in a line: Cytotoxicity against human macrophages at 10 '4 uM after 72 hrs by MTT assay. In kind it is cell-based. The settings on record: macrophage.
Series [21] in a line: Antiinflammatory activity in human macrophages assessed as inhibition of LPS-induced IL8 release at 1 uM preincubated for 30 mins before LPS-challenge measured after 24 hrs post challenge by ELISA (reference value: 7.86 +/-0.17 ng/ml). The class given is functional, Macrophage. A digest of the protocol: as §1
Series [22] in a line: Cytotoxicity against human macrophages up to 100 uM after 72 hrs by MTT assay. The class given is cell-based. To be noted: macrophage.

Chain of Transcription factor p65 (Mus musculus) (Q04207 whole entry): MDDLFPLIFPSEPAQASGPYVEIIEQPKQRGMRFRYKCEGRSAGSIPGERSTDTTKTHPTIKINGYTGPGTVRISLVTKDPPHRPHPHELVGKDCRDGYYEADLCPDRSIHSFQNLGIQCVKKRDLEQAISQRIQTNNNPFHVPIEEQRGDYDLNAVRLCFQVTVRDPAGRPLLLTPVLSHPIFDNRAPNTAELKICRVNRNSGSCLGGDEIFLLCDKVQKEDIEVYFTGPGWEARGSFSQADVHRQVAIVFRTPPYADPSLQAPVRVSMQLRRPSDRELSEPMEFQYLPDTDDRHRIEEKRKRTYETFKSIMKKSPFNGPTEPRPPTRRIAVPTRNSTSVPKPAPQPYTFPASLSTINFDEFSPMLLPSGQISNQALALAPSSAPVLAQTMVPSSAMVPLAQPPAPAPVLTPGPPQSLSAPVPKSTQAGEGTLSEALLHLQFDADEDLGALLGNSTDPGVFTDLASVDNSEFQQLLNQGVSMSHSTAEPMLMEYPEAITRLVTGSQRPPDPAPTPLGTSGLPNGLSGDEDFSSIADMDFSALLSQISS

Consider `C[n+]1ccc(C(=O)O)c(O)c1.[Cl-]`, for which the Activity in series [1] was determined as 1689 ng/mL; in [2], 4.43 ng/mL; in [3], 1084 ng/mL; in [4], 1738 ng/mL; in series [8], 7.56 ng/mL; in series [10], 1069 ng/mL. In addition, the Activity entry in [14] is “Toxic”; in series [15], 7.98 ng/mL; in series [18], 1651 ng/mL; in series [20], “Toxic”; in [21], 7.32 ng/mL; in series [22] it was “Non-toxic”. Besides, the inhibition result (in series [5]; in the series with Macrophage [7]; with Macrophage [9]; in the series with Mus musculus; in series [12]; in the series with Macrophage [16]) was “Active” each time. In the series on Macrophage [17], the inhibition result was “Active”. Further, the outcome with CMT93 [6] and with Macrophage [13] was Active. Further, the outcome in the series with CMT93 [11] was inactive. In addition, in the series on Macrophage [19], the inhibition entry is “inactive”.
